Experimental data reported in ChEMBL document CHEMBL5712893, “Multiple Histone Lysine Methyltransferases Are Required for the Establishment and Maintenance of HIV-1 Latency” (2017).
Activity calls are given as the source filed them. The calls are words filed in the database; no cut-off is given here.

Columns and labels:
[1] = tested on: Human immunodeficiency virus 1; test: Reactivation of HIV-1 latent proviruses in Th17 resting memory T cells after PRC2 KD infected with vesicular stomatitis virus G-pseudotyped HIV-1 at 10 nM by FACS analysis; type: functional
Summary of the method: (§1)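 Naive CD4+ T cells from healthy-donor PBMCs were activated with CD3/CD28 beads, polarized to Th17, and infected with VSV-G-pseudotyped Nef+ HIV-1 expressing CD8a-d2EGFP. Infected cells were CD8a-selected and made quiescent for 2 weeks in IL-2 (15 IU/ml) plus IL-23 ([…]). Cells were then exposed to compound for 96 h. Nef and pSer175-CDK9 were read by FACS, and viability by propidium iodide.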

[2] = tested on: Human immunodeficiency virus 1; test: Reactivation of latent proviruses in human Th17 cells infected with HIV-1 assessed as Nef and pSer175-CDK9 levels at 100 nM after 72 hrs by FACS analysis; type: functional
Summary of the method: (§2)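 Th17 cells exposed to inhibitor (100 nM) for 72 h, then infected with HIV-1. Infected cells kept under low-cytokine conditions to enter quiescence, with drug replenished every 72 h. On day 26, cells washed free of drug and induced with CD3/CD28 beads, IL-15 (50 ng/ml) or ConA (5 µg/ml). Nef and pSer175-CDK9 read by FACS; DMSO-pretreated control.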

[3] = tested on: Human immunodeficiency virus 1; test: Reactivation of quiescent HIV-1 infected in human Th17 cells stimulated by IL-15 treated at 100 nM for 72 hrs followed by viral infection replenishment of drug medium every 72 hrs for 26 days by FACS analysis relative to control; type: functional; summary of the method: as §2
[4] = tested on: Human immunodeficiency virus 1; test: Reactivation of HIV-1 latent proviruses in Th17 resting memory T cells by measuring pSer175 CDK9 level treated at 10 nM for 96 hrs by FACS analysis (reference value: 0.76%); type: functional
[5] = tested on: Human immunodeficiency virus 1; test: Reactivation of HIV-1 latent proviruses in Th17 resting memory T cells by measuring pSer175 CDK9 level treated at 100 nM for 96 hrs by FACS analysis (reference value: 0.76%); type: functional; summary of the method: as §1
[6] = tested on: Human immunodeficiency virus 1; test: Reactivation of HIV-1 latent proviruses in Th17 resting memory T cells by measuring pSer175 CDK9 level treated at 1 uM for 96 hrs by FACS analysis (reference value: 0.76%); type: functional; summary of the method: as §1
[7] = tested on: Human immunodeficiency virus 1; test: Reactivation of HIV-1 latent proviruses in Th17 resting memory T cells after PRC2 KD infected with vesicular stomatitis virus G-pseudotyped HIV-1 at 100 nM by FACS analysis relative to control; type: functional
Summary of the method: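 Th17 cells were pretreated with 100 nM compound for 72 h, then infected with VSV-G-pseudotyped HIV-1 and cultured under low-cytokine conditions to force quiescence, with drug replenished every 72 h. On day 26 the drug was washed out and cells were induced with CD3/CD28 beads, IL-15 (50 ng/ml) or ConA (5 µg/ml). Nef and pSer175-CDK9 were read by FACS against DMSO-pretreated cells.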

[8] = tested on: Human immunodeficiency virus 1; test: Reactivation of HIV-1 latent proviruses in Th17 resting memory T cells by measuring pSer175 CDK9 level treated at 10 nM for 96 hrs by FACS analysis (reference value: 1.07%); type: functional
[9] = tested on: Human immunodeficiency virus 1; test: Reactivation of HIV-1 latent proviruses in Th17 resting memory T cells by measuring pSer175 CDK9 level treated at 100 nM for 96 hrs by FACS analysis (reference value: 1.07%); type: functional
[10] = tested on: Human immunodeficiency virus 1; test: Reactivation of HIV-1 latent proviruses in Th17 resting memory T cells by measuring pSer175 CDK9 level treated at 1 uM for 96 hrs by FACS analysis (reference value: 1.07%); type: functional; summary of the method: as §1
[11] = tested on: Human immunodeficiency virus 1; test: Reactivation of HIV-1 infected in human Jurkat cells at 1 uM measured after 7 days by FACS analysis relative to control; type: functional; conditions: time 7 day
Summary of the method: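 E4 Jurkat cells carrying latent d2EGFP HIV-1, infected with shRNA or CRISPR-Cas9 lentivirus. Seven days post-infection, stimulated overnight with SAHA (1 µM), anti-CD3 (0.125 µg/ml) plus anti-CD28 (1 µg/ml), or TNF-α (1 ng/ml). d2EGFP-positive cells quantified by FACS. Three separate experiments, SEM.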

[12] = tested on: Human immunodeficiency virus 1; test: Antiviral activity against HIV-1 in human Jurkat T cells assessed as reduction GFP positive cells at 1 uM for 18 hrs; type: functional, organism-based
Summary of the method: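 Jurkat E6 cells pretreated overnight with inhibitor (5 µM; DZNep 5 or 10 µM; phenelzine 250 µM), washed twice with PBS, then spinoculated with VSV-G-pseudotyped HIV-1 (d2EGFP-Nef). Three days later, silent proviruses induced with 1 µM SAHA for 18 h. d2EGFP measured by FACS. Relative silencing is the % silent virus (SAHA-stimulated minus untreated GFP+), divided by scrambled/untreated control. Two independent experiments, SEM.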

[13] = tested on: Human immunodeficiency virus 1; test: Reactivation of HIV-1 latent proviruses in Th17 resting memory T cells by measuring pSer175 CDK9 level treated at 10 nM for 96 hrs by FACS analysis (reference value: 1.59%); type: functional
[14] = tested on: Human immunodeficiency virus 1; test: Reactivation of HIV-1 latent proviruses in Th17 resting memory T cells by measuring pSer175 CDK9 level treated at 100 nM for 96 hrs by FACS analysis (reference value: 1.59%); type: functional; summary of the method: as §1
[15] = tested on: Human immunodeficiency virus 1; test: Reactivation of HIV-1 latent proviruses in Th17 resting memory T cells by measuring pSer175 CDK9 level treated at 1 uM for 96 hrs by FACS analysis (reference value: 1.59%); type: functional; summary of the method: as §1

Row | Compound | Activity [1] [%] | Activity [2] [%] | Activity [3] [%] | Activity [4] [%] | Activity [5] [%] | Activity [6] [%] | Activity [7] [%] | Activity [8] [%] | Activity [9] [%] | Activity [10] [%] | Activity [11] [%] | Activity [12] | Activity [13] [%] | Activity [14] [%] | Activity [15] [%]
1 | CCN(c1cc(-c2ccc(CN3CCOCC3)cc2)cc(C(=O)NCc2c(C)cc(C)[nH]c2=O)c1C)C1CCOCC1 [TAZEMETOSTAT] | 20 | ~10 | 40 | 16.28 | 29.17 | 27.81 |  |  |  |  |  |  |  |  | 
2 | CCCc1cc(C)[nH]c(=O)c1CNC(=O)c1cc(-c2ccnc(N3CCN(C)CC3)c2)cc2c1cnn2C(C)C | 20 | ~8 | 27 |  |  |  | 24.15 | 22.31 | 24.13 | 29.11 |  |  |  |  | 
3 | O=C(CCCCCCC(=O)Nc1ccccc1)NO [VORINOSTAT] |  |  |  |  |  |  |  |  |  |  | ~30 | Active |  |  | 
4 | COc1cc2c(NC3CCN(C(C)C)CC3)nc(C3CCCCC3)nc2cc1OCCCN1CCCC1 | 35 | ~4 | 22 |  |  |  |  |  |  |  |  |  | 22.84 | 32.18 | 34.92
